Consider 13 molecules from ChEMBL document CHEMBL4007404, “Identification of High-Potency Human TLR8 and Dual TLR7/TLR8 Agonists in Pyrimidine-2,4-diamines” (J Med Chem, 2017).

Format in all cases: cell-based
Test [1] addresses Toll-like receptor 5 (Homo sapiens) (UniProt O60602). As to the kind of experiment: Activity at human TLR5 expressed in HEK293 cells co-expressing secreted alkaline phosphatase assessed as induction of NF-kappaB/AP-1 promoter activity by measuring increase in secreted alkaline phosphatase level by spectrophotometric method. The procedure, abridged: (§1)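 HEK293 cells stably co-transfected with the relevant human TLR (2, 3, 4, 5, 7, 8 or 9) plus an NF-κB/AP-1-driven secreted alkaline phosphatase reporter, kept in selection medium. Cells at ~10⁵ cells/ml were exposed to graded concentrations of stimuli in 384-well format, liquid-handler assisted. Supernatant sAP was read at 620 nm with an alkaline phosphatase-specific chromogen.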

The target of test [2] is T1, Toll-like receptor 9 (Homo sapiens) (UniProt Q9NR96).
T1 sequence (whole entry): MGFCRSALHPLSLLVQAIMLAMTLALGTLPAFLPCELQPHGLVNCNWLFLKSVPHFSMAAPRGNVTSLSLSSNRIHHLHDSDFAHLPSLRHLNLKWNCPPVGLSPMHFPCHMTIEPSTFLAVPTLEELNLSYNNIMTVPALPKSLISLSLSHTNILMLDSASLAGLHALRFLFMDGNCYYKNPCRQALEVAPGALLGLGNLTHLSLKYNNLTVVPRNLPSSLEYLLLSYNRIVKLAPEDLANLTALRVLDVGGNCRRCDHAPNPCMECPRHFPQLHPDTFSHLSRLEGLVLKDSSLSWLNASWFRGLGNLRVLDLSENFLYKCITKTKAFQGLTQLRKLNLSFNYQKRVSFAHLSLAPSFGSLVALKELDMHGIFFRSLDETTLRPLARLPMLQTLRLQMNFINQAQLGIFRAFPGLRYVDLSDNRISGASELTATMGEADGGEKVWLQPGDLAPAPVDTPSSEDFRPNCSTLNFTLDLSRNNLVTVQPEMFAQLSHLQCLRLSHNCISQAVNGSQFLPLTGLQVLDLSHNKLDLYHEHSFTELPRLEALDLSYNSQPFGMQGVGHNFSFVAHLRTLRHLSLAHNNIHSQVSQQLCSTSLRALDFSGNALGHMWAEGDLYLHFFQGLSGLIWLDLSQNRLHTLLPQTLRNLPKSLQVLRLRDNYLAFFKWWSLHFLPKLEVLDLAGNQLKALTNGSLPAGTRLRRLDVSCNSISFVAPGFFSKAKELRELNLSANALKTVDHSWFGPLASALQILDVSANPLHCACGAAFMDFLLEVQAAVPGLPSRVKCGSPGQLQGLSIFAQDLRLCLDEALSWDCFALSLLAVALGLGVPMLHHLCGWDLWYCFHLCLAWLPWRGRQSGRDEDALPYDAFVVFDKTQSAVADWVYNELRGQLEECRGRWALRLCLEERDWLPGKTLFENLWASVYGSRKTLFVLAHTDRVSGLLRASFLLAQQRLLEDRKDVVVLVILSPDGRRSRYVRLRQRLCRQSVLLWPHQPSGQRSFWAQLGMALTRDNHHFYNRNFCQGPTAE
The test is described as follows: Activity at human TLR9 expressed in HEK293 cells co-expressing secreted alkaline phosphatase assessed as induction of NF-kappaB/AP-1 promoter activity by measuring increase in secreted alkaline phosphatase level by spectrophotometric method. A digest of the protocol:
as §1

Test [3] addresses Toll-like receptor 4 (Homo sapiens) (UniProt O00206). As to the kind of experiment: Activity at human TLR4 expressed in HEK293 cells co-expressing secreted alkaline phosphatase assessed as induction of NF-kappaB/AP-1 promoter activity by measuring increase in secreted alkaline phosphatase level by spectrophotometric method. The procedure, abridged:
as §1

The target of test [4] is Toll-like receptor 2 (Homo sapiens) (UniProt O60603). As to the kind of experiment: Activity at human TLR2 expressed in HEK293 cells co-expressing secreted alkaline phosphatase assessed as induction of NF-kappaB/AP-1 promoter activity by measuring increase in secreted alkaline phosphatase level by spectrophotometric method. The procedure, abridged: as §1
Sequence of Toll-like receptor 2 (Homo sapiens) (O60603 whole entry): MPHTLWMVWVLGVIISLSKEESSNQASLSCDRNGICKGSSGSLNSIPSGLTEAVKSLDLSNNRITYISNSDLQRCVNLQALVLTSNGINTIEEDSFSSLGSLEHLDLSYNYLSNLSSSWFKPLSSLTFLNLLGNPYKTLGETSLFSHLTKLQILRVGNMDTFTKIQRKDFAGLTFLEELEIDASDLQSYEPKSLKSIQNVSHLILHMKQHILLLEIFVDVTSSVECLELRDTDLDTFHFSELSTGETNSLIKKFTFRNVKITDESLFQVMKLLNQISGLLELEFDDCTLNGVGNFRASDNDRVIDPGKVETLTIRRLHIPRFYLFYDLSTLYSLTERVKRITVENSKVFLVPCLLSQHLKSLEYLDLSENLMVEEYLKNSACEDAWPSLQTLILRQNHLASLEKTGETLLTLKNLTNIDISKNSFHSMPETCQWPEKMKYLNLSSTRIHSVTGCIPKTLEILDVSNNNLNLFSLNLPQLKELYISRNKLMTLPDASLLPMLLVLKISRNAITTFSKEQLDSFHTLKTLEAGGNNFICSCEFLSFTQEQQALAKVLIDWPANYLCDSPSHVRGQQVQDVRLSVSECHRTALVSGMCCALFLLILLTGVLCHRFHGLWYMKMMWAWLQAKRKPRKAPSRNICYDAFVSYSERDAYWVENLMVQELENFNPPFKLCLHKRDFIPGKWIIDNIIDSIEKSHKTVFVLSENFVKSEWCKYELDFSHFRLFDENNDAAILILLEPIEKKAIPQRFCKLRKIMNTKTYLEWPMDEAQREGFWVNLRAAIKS
For test [5], the target named is Toll-like receptor 3 (Homo sapiens) (UniProt O15455). The test is described as follows: Activity at human TLR3 expressed in HEK293 cells co-expressing secreted alkaline phosphatase assessed as induction of NF-kappaB/AP-1 promoter activity by measuring increase in secreted alkaline phosphatase level by spectrophotometric method. A digest of the protocol: as §1
Sequence of Toll-like receptor 3 (Homo sapiens) (O15455 whole entry): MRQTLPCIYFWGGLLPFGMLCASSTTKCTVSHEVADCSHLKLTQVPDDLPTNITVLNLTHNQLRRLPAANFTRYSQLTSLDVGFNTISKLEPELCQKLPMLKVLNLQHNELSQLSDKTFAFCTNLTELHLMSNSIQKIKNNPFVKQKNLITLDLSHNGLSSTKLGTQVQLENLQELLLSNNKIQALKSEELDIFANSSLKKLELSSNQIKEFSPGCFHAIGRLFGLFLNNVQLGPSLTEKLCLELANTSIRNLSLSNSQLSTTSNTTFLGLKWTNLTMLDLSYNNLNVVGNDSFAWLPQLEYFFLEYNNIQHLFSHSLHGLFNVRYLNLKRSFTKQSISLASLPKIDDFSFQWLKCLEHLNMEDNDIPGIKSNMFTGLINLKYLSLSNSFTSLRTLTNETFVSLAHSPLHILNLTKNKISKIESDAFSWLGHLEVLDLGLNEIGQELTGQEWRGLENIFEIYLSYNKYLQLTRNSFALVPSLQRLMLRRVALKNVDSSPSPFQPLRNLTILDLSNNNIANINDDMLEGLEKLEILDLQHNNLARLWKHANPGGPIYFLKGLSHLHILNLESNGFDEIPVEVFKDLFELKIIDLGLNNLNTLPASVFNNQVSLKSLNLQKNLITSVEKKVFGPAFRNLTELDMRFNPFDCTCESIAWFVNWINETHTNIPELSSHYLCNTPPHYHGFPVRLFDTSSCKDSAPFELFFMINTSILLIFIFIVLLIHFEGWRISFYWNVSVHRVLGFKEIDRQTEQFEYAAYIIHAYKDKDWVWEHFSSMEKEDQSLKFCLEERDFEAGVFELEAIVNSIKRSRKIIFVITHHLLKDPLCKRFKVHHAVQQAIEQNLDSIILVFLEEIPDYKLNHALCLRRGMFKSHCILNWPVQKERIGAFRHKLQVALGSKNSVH
Another test has as its target T2, Toll-like receptor 7 (Homo sapiens, UniProt Q9NYK1).
T2 sequence (Q9NYK1 whole entry): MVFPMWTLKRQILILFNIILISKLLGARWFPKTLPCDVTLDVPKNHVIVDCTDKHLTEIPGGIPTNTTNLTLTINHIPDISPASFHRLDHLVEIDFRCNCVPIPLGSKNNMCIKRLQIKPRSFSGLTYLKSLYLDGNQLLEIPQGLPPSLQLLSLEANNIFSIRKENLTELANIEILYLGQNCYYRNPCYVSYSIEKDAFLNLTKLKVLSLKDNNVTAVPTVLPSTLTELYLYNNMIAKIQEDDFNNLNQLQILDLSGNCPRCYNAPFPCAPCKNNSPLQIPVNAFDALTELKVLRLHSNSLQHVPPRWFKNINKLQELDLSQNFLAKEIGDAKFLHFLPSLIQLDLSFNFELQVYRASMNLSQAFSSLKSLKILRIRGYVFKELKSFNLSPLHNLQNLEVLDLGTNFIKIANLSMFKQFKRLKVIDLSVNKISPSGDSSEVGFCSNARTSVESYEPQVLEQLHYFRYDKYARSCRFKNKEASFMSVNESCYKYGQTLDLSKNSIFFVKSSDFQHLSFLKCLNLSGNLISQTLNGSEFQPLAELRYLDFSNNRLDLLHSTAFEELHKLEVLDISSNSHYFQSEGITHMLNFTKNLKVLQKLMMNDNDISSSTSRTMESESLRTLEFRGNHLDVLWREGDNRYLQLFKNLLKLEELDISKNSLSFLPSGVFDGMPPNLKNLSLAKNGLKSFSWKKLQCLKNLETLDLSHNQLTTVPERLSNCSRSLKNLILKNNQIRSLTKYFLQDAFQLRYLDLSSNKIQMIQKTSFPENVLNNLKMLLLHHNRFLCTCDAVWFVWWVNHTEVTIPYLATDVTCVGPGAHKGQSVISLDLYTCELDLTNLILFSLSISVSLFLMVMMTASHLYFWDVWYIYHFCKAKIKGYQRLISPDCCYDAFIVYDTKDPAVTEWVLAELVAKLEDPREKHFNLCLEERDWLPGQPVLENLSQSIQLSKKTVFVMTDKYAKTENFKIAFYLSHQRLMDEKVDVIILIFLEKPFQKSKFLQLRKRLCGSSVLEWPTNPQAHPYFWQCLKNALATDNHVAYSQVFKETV
As to the kind of experiment: Agonist activity at human TLR7 expressed in HEK293 cells co-expressing secreted alkaline phosphatase assessed as induction of NF-kappaB/AP-1 promoter activity by measuring increase in secreted alkaline phosphatase level by spectrophotometric method. The procedure, abridged: as §1

Active and inactive are the calls of the source. The calls are words filed in the database; no cut-off is given here.

Sequence of Toll-like receptor 5 (Homo sapiens) (O60602 whole entry): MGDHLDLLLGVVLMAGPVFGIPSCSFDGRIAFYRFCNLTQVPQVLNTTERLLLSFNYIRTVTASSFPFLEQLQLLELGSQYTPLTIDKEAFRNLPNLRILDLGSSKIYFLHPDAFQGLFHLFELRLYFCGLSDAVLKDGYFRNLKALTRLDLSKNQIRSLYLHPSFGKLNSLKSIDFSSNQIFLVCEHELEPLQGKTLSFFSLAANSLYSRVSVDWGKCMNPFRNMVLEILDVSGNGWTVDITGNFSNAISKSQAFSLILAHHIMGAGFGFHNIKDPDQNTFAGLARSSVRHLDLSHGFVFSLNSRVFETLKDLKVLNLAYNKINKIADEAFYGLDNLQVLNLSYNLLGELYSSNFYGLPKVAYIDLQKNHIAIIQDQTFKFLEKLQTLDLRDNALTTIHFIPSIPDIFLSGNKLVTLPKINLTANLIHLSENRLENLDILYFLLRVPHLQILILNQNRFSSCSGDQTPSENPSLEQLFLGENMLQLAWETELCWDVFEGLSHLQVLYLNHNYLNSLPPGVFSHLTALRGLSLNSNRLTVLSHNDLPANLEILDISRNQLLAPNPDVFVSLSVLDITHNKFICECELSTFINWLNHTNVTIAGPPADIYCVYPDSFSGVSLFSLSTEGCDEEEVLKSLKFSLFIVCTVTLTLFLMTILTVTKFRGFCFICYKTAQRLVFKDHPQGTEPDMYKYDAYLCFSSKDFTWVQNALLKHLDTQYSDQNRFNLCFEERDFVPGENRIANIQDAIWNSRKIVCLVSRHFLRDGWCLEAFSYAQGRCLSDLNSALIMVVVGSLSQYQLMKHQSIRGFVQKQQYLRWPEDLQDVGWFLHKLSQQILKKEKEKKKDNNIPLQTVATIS
Sequence of Toll-like receptor 4 (Homo sapiens) (O00206 whole entry): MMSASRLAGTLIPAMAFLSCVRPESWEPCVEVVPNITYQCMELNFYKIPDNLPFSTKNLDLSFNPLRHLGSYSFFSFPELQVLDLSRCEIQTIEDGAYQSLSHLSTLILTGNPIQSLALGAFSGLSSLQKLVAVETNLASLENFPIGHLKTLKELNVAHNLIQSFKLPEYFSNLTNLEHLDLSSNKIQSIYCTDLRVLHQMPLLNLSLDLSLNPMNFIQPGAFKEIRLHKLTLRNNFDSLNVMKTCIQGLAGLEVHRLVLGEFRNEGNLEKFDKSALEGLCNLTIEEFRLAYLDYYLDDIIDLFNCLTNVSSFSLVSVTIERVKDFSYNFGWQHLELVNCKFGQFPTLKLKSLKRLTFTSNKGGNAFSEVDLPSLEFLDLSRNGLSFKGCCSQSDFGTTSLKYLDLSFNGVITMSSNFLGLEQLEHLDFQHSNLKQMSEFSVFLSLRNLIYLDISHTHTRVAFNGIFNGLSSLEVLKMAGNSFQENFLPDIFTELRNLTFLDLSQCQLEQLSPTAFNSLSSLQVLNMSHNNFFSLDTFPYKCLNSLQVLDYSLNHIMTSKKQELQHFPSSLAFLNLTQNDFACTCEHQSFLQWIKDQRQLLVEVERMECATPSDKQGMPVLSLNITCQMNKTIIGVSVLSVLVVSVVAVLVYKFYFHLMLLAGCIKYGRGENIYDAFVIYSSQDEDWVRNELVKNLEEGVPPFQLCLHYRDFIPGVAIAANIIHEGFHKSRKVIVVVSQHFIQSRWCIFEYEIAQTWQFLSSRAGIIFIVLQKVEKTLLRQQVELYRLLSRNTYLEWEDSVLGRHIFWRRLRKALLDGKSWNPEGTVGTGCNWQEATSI

Broadly, the EC50 is the concentration giving half of the maximal effect. Consider `CCCCNc1nc(N)nc(C)c1CCCCO`, for which the outcome in test [1], in test [2], in test [3], in test [4] and in test [5] was inactive. In addition, on Toll-like receptor 7, the 50% effective concentration (EC50) stood at 1020 nM.
As to `CCCCNc1nc(N)nc(C)c1CCCCN1CCOCC1`, the result in test [1], in test [2], in test [3], in test [4] and in test [5] was inactive. Further, the EC50 on Toll-like receptor 7 is 1400 nM.
As for `CCCCNc1nc(N)nc(C)c1CCCN1CCOCC1`, the result in test [1], in test [2], in test [3], in test [4] and in test [5] was inactive. Moreover, on Toll-like receptor 7, the EC50 came to 46 nM.
Take `CCCCNc1nc(N)nc(C)c1C`: the outcome in test [1], in test [2], in test [3], in test [4] and in test [5] was inactive. Further, the EC50 on Toll-like receptor 7 is 3400 nM.
Consider `CCCCNc1nc(N)nc(C)c1CCCn1cccn1`, for which the outcome in test [1], in test [2], in test [3], in test [4] and in test [5] was inactive. Also, at Toll-like receptor 7, the EC50 amounted to 398 nM.
Consider `CCCCNc1nc(N)nc(C)c1CCCCCc1ccccc1`, for which the result in test [1], in test [2], in test [3], in test [4] and in test [5] was inactive. Moreover, at Toll-like receptor 7, the EC50 turned out to be 265 nM.
On to `CCCCNc1nc(N)nc(C)c1CCCC(C)(C)O`, for which the result in test [1], in test [2], in test [3], in test [4] and in test [5] was inactive. Also, the EC50 on Toll-like receptor 7 came out at 2890 nM.
With `CCCCNc1nc(N)nc(C)c1CCCCc1ccccc1`, the outcome in test [1], in test [2], in test [3], in test [4] and in test [5] was inactive. The half-maximal effective concentration (EC50) on Toll-like receptor 7 amounted to 262 nM.
As for `CCCCNc1nc(N)nc(C)c1CCC(C)(C)O`, the outcome in test [1], in test [2], in test [3], in test [4] and in test [5] was inactive. At Toll-like receptor 7, the EC50 worked out at 3260 nM.
For `CCCCNc1nc(N)nc(C)c1CCCC1CCCCC1`, the outcome in test [1], in test [2], in test [3], in test [4] and in test [5] was inactive. In addition, the EC50 at Toll-like receptor 7 is 1100 nM.
For the molecule `CCCCNc1nc(N)nc(C)c1CCCN1CCN(c2ccccc2)CC1`, the outcome in test [1], in test [2], in test [3], in test [4] and in test [5] was inactive. The EC50 on Toll-like receptor 7 is 1160 nM.
With `CCCCNc1nc(N)nc(C)c1CCCc1ccccc1`, the outcome in test [1], in test [2], in test [3], in test [4] and in test [5] was inactive. Moreover, the EC50 on Toll-like receptor 7 was 194 nM.
As for `CCCCNc1nc(N)nc(C)c1CCc1ccccc1`, the outcome in test [1], in test [2], in test [3], in test [4] and in test [5] was inactive. Besides, the concentration for a half-maximal effect (EC50) on Toll-like receptor 7 is 2820 nM.
